# Screening results deposited in PubChem BioAssay by The Scripps Research Institute Molecular Screening Center.
# CHRM4 PAM: potentiates acetylcholine response at human M4 receptor; P08173; CHO-K1 hM4/Gqi5, Fluo-8 calcium fluorescence, ACh EC20; 0% = ACh EC20, 100% = maximal ACh; activation, % at 3 µM; 360,000 tested, 0.4% active; AID 624126;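 active = activation above its plate's cutoff, the mean activation of sample wells plus 3 SD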
# Target sequence (P08173 whole entry, looked up): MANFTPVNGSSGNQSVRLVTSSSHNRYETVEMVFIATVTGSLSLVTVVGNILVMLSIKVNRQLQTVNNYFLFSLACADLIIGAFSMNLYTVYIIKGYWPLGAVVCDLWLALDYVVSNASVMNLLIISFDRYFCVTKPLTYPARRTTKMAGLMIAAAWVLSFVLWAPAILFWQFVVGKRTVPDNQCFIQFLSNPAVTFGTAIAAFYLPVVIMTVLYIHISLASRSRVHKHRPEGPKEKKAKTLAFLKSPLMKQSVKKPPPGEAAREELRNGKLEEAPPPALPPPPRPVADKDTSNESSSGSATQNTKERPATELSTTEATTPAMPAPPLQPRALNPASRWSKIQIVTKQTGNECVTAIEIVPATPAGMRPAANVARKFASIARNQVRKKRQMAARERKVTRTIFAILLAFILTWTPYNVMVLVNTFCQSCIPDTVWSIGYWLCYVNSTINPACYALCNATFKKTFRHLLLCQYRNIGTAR
# M5 PAM: positive allosteric modulators of human muscarinic M5 receptor. P08912. CHO-K1 hM5, Fluo-8 calcium, ACh EC20 PAM; 0% = ACh EC20, 100% = ACh EC100. AID 624038. 360,000 tested, 0.3% active. activation, % at 3 µM;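 active = activation above the run cutoff, the mean activation of all test compounds plus 3 SD, cut at about 18% in these data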
#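 Replicates: One well per compound, no replicates | System: Human M5 receptor in CHO-K1 cells | Benchmarks: Low control EC20 acetylcholine (0%), high control EC100 acetylcholine (100%) | Probe or stimulus: Acetylcholine, EC20 level | Times: Fluo-8 loading 80 min at 37 °C plus 30 min room temperature | Signal: Intracellular calcium via Fluo-8 fluorescence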
# CHRM5 agonist: agonists of human muscarinic M5 receptor (CHRM5); P08912; activation, % at 3 µM; CHO-K1 hM5 cells, Fluo-8 calcium fluorescence; 0% DMSO wells, 100% maximal acetylcholine response; 360,000 tested, 0.19% active;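 active = activation above the run's mean over test compounds plus 3 SD, cut at about 23% in these data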;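 also: signal is peak over basal fluorescence ratio across the kinetic read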
# CHRM4 antagonist: CHRM4 antagonism in calcium assay. AID 624125. inhibition, % at 3 µM. CHO-hM4 cells, ACh EC80, Fluo-8 calcium fluorescence. 360,000 tested, 0.73% active. P08173;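 active = inhibition above its plate's cutoff, the mean inhibition of sample wells plus 3 SD, cut at about 27% in these data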;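 also: 0% = acetylcholine EC80 with DMSO and 100% = DMSO without agonist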
# M4 ag: CHRM4 agonism in calcium assay; P08173; CHO-K1 hM4/Gqi5, Fluo-8 calcium fluorescence; vehicle 0%, full acetylcholine response 100%; activation, % at 3 µM; 360,000 tested, 0.14% active; AID 624127;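 active = activation above the run mean over all test wells plus 3 SD, cut at about 32% in these data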;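 also: peak over basal fluorescence ratio per well then scaled between controls; 0% = DMSO wells and 100% = acetylcholine at EC100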
# M5 antag: CHRM5 antagonism in calcium assay; CHO-hM5 cells, Fluo-8 calcium fluorescence, ACh EC80; inhibition, % at 3 µM; 360,000 tested, 0.59% active; AID 624040;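 active = inhibition above a per-plate cutoff, the mean of that plate's test compounds plus 3 SD, cut at about 27% in these data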;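 also: 0% = acetylcholine EC80 with DMSO and 100% = DMSO without agonist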
# An asterisk follows results filed as active; ! = not active in a repeat. Sampled rows, rich in hits. Any-hit rate of the full collection: about 1.8%.
SMILES,CHRM4 PAM,M5 PAM,CHRM5 agonist,CHRM4 antagonist,M4 ag,M5 antag
CCC(C)Sc1cc(-c2nc3ccccn3c2NC2CCCCC2)ccc1OC (stereo not given),-9,-19,-5,55*!,5,14
O=C(CC(c1ccccc1O)N1CCCCC1)N1CCCCC1 (stereo not given),-29,-17,-7,78*,2,8
CC(C)[C@H](NC(=O)OC(C)(C)C)c1nnc(S(=O)(=O)Cc2c(F)cccc2Cl)o1,-15,-3,-2,43*,2,8
Cc1csc2ncnc(N3CCN(C(=S)Nc4ccc(C(F)(F)F)cc4)CC3)c12,-10,-28,-1,8,12,16
O=C(Nc1ccc(Cl)cc1)c1csc(-c2ccccc2)n1,34*,4,0,-7,-2,2
COc1cccc(-c2nc(CS(=O)(=O)CC(=O)N3CCN(C)CC3)c(C)o2)c1,1,-22,52*,-26,2,-4
Fc1ccccc1-c1nc(NCC2CC2)nc2ccsc12,-4,-6,-3,10,-2,3
COC1OC2COC(c3ccccc3)OC2C(NC(C)=O)C1OC(C)=O (stereo not given),2,3,0,-1,0,-9
CN1CCN(CC#CC(C)(O)C2CC3C=CC2C3)CC1 (stereo not given),1,-3,-8,5,0,-1
CC(=O)NNC(=S)NC(=O)C(c1ccccc1)c1ccccc1,5,9,6,4,16,-4
CC1=NOC(=O)/C1=C\c1ccc(-c2cc(Cl)ccc2Cl)o1,3,5,-2,7,1,12
COC(=O)[C@@H]1C[C@@]2(O)[C@H](O)[C@H](O)[C@H](O)C[C@H]2N1Cc1cc(F)ccc1F,28*,0,5,-2,2,-6
CCOC(=O)C1=C[C@@H](C(C)(C)C)N(S(=O)(=O)c2ccc(C)cc2)[C@H]1c1ccc(OC)cc1,1,-6,0,-9,0,4
O=C(CS(=O)(=O)c1ccc(F)cc1)NCc1ccccc1,-2,-4,0,-1,0,9
O=C(Nc1cccc(C(F)(F)F)c1)N1CCC(c2nc(-c3ccc(F)cc3)no2)CC1,-18,-23,-2,51*,16,39*
CC(=O)N1CCN(C23CC4CC(CC(C4)C2)C3)CC1,-1,-2,-1,1,0,2
COc1ccc(C(=O)/C=C2/C(=O)Nc3ccccc32)cc1,-10,11,12,4,8,8
CCCCCCCCC(=O)c1c(OC)oc(C=O)cc1=O,3,3,4,-7,2,7
COc1ccc(NC(=O)CSCC(=O)N2CCN(C(=O)c3ccco3)CC2)cc1,3,4,-1,7,0,11
c1ccc2c(c1)OC(CCCN1CCCCC1)c1ccccc1S2 (stereo not given),-17,-28,-10,19,12,22
COc1cccc(CNC(=O)CCN2C(=O)[C@@H]3Cc4ccccc4CN3C2=O)c1,20*,0,-4,-27,2,-3
Cc1ccc(-c2csc(N3CCC(NS(=O)(=O)c4ccc5c(c4)OCCO5)CC3)n2)cc1,-10,-21,4,21,10,28*
Cc1cccc(C(=O)Nc2ccc(C(=O)/C=C/c3ccncc3)cc2)c1,-13,7,4,33*,17,2
CCN1C(=O)/C(=C2\Sc3ccccc3N2CC)OC1=S,23*,14,0,-8,2,-12
Cc1ccc(NS(=O)(=O)c2cc(Br)cnc2N)cc1C,-15,-18,-10,97*,3,100*
SMILES,CHRM4 PAM,M5 PAM,CHRM5 agonist,CHRM4 antagonist,M4 ag,M5 antag
COc1ccc(NC(=O)Nc2cc(C)cc(C)c2)cn1,-2,-10,0,4,5,16
O=C(CSc1n[nH]c(=O)n1-c1cccnc1)N1CCOCC1,3,20*,10,0,1,-12
CC(C)S(=O)(=O)NC(=O)C1(C)CCN1C(=O)Cc1ccccc1 (stereo not given),-1,-5,-1,1,1,29*
Cc1cc(C)cc(NS(=O)(=O)c2cc(Br)cnc2N)c1,-6,-3,-6,-2,1,4
O=C(NCc1ccc(F)cc1)c1cc(C2CCCCN2C(=O)CCCc2ccccc2)on1 (stereo not given),-7,-15,-3,-3,6,-2
CCN(c1ccccc1)S(=O)(=O)c1ccc(Cl)c(C(=O)OCC(=O)c2[nH]c(C)c(C(C)=O)c2C)c1,-37,-17,-4,28*,5,16
COc1ccc(-c2c[n+](CC(=O)N3c4ccccc4Sc4ccccc43)c3n2CCC3)cc1,-69,-35,-18,53*,0,41*
CC1([N+](=O)[O-])COC2(OC1)C(=O)Nc1ccccc12 (stereo not given),-18,0,-3,48*,0,8
Cc1ccccc1OCC(=O)NCCCNC(=O)c1ccccn1,16*,4,-2,-15,1,-3
CC(=O)C[C@H](O)CC(=O)[C@H]1OC(=O)CCCCCCc2ccccc21,-9,2,1,-3,1,-3
CCC(=O)N1CCc2cc(S(=O)(=O)CCC(=O)Nc3nc(C)cs3)ccc21,6,28*,-1,-10,1,-3
O=C1N=C(N2CCN(c3ccccc3)CC2)S/C1=C/c1cccs1,-4,-11,-3,-3,3,27*
Cc1nn(-c2cc(Cl)ccc2Cl)c(C)c1C(=O)O,-1,-5,1,-7,0,-3
Cc1ccc(Cl)cc1N1CCN(C(=O)CSc2nnc3n2C(C)(C)Cc2ccccc2-3)CC1,-18,-24,4,33*,13,41*
Cc1ccc2oc(C(=O)Nc3ccc(S(=O)(=O)Nc4onc(C)c4C)cc3)c(C)c2c1,1,48*,0,2,0,13
CCc1ccc(N2CC(C(=O)N3CCN(c4ccccn4)CC3)CC2=O)cc1 (stereo not given),26*,0,3,-24,1,0
c1ccc2c(c1)ncn2CCN1CCCCC1,0,20*,-6,-11,0,-11
O=C(CSc1nc2ccc(Nc3nc(N4CCOCC4)nc(N4CCOCC4)n3)cc2s1)Nc1ccccc1F,-3,-1,-1,3,2,-4
CC(C)C[C@@H](CO)N(Cc1ccccc1)S(=O)(=O)N(Cc1ccccc1)[C@H](CO)CC(C)C,-8,-20,2,39*,20,9
